In ChEMBL document CHEMBL3817726, “Chemically Diverse Group I p21-Activated Kinase (PAK) Inhibitors Impart Acute Cardiovascular Toxicity with a Narrow Therapeutic Window” (J Med Chem, 2016):

Tests used:
[1] = molecular target: Serine/threonine-protein kinase PAK 5 (Homo sapiens) (UniProt Q9P286); experiment: Inhibition of recombinant human full length His-tagged PAK5 expressed in Baculovirus at 1 uM relative to control
[2] = molecular target: Tyrosine-protein kinase ABL2 (Homo sapiens) (UniProt P42684); experiment: Inhibition of recombinant human full length His-tagged ARG expressed in Baculovirus at 1 uM relative to control
[3] = molecular target: CDK7/Cyclin H/MNAT1 (Homo sapiens) (UniProt P51946+P50613+P51948); experiment: Inhibition of recombinant human full length His-tagged CDK7/cyclin H/MNAT1 expressed in Baculovirus at 1 uM relative to control
[4] = molecular target: Serine/threonine-protein kinase Chk1 (Homo sapiens) (UniProt O14757); experiment: Inhibition of recombinant human full length His-tagged CHK1 expressed in Baculovirus at 1 uM relative to control
[5] = molecular target: Serine/threonine-protein kinase Chk2 (Homo sapiens) (UniProt O96017); experiment: Inhibition of recombinant human full length His-tagged CHK2 expressed in Baculovirus at 1 uM relative to control
[6] = molecular target: Receptor-type tyrosine-protein kinase FLT3 (Homo sapiens) (UniProt P36888); experiment: Inhibition of recombinant human full length His-tagged FLT3 expressed in Baculovirus at 1 uM relative to control
[7] = molecular target: Glycogen synthase kinase-3 beta (Homo sapiens) (UniProt P49841); experiment: Inhibition of recombinant human full length His-tagged GSK3beta expressed in Baculovirus at 1 uM relative to control
[8] = molecular target: Tyrosine-protein kinase Lyn (Homo sapiens) (UniProt P07948); experiment: Inhibition of recombinant human full length His-tagged LynB expressed in Baculovirus at 1 uM relative to control
[9] = molecular target: Serine/threonine-protein kinase MARK1 (Homo sapiens) (UniProt Q9P0L2); experiment: Inhibition of recombinant human full length GST-tagged MARK1 expressed in Baculovirus at 1 uM relative to control
[10] = molecular target: MAP/microtubule affinity-regulating kinase 3 (Homo sapiens) (UniProt P27448); experiment: Inhibition of recombinant human full length GST-tagged MARK3 expressed in Baculovirus at 1 uM relative to control
[11] = molecular target: Tyrosine-protein kinase Mer (Homo sapiens) (UniProt Q12866); experiment: Inhibition of recombinant human GST-tagged Mer expressed in Baculovirus at 1 uM relative to control
[12] = molecular target: Serine/threonine-protein kinase 4 (Homo sapiens) (UniProt Q13043); experiment: Inhibition of recombinant human full length GST-tagged MST1 expressed in Baculovirus at 1 uM relative to control
[13] = molecular target: Phosphorylase b kinase gamma catalytic chain, skeletal muscle/heart isoform (Homo sapiens) (UniProt Q16816); experiment: Inhibition of recombinant human full length GST-tagged PHKgamma 1 expressed in Baculovirus at 1 uM relative to control
[14] = molecular target: cAMP-dependent protein kinase catalytic subunit alpha (Homo sapiens) (UniProt P17612); experiment: Inhibition of recombinant human full length His-tagged PRKACA expressed in Escherichia coli at 1 uM relative to control
[15] = molecular target: Protein kinase C alpha type (Homo sapiens) (UniProt P17252); experiment: Inhibition of recombinant human full length PKCalpha expressed in Baculovirus at 1 uM relative to control
[16] = molecular target: Protein kinase C theta type (Homo sapiens) (UniProt Q04759); experiment: Inhibition of recombinant human full length His-tagged PKCtheta expressed in Baculovirus at 1 uM relative to control
[17] = molecular target: 5'-AMP-activated protein kinase catalytic subunit alpha-1 (Homo sapiens) (UniProt Q13131); experiment: Inhibition of recombinant human PRKAA1 at 1 uM relative to control
[18] = molecular target: 5'-AMP-activated protein kinase catalytic subunit alpha-2 (Homo sapiens) (UniProt P54646); experiment: Inhibition of recombinant human PRKAA2 at 1 uM relative to control
[19] = molecular target: Proto-oncogene tyrosine-protein kinase receptor Ret (Homo sapiens) (UniProt P07949); experiment: Inhibition of recombinant human full length GST-tagged RET expressed in Baculovirus at 1 uM relative to control
[20] = molecular target: Ribosomal protein S6 kinase alpha-2 (Homo sapiens) (UniProt Q15349); experiment: Inhibition of recombinant human full length His-tagged RSK2 expressed in Baculovirus at 1 uM relative to control
[21] = molecular target: Ribosomal protein S6 kinase alpha-3 (Homo sapiens) (UniProt P51812); experiment: Inhibition of recombinant human full length GST-tagged RSK3 expressed in insect cells at 1 uM relative to control
[22] = molecular target: Ribosomal protein S6 kinase alpha-6 (Homo sapiens) (UniProt Q9UK32); experiment: Inhibition of recombinant human full length GST-tagged RSK4 expressed in Baculovirus at 1 uM relative to control
[23] = molecular target: Proto-oncogene tyrosine-protein kinase Src (Homo sapiens) (UniProt P12931); experiment: Inhibition of recombinant human full length His-tagged SRC expressed in Baculovirus at 1 uM relative to control
[24] = molecular target: Testis-specific serine/threonine-protein kinase 1 (Homo sapiens) (UniProt Q9BXA7); experiment: Inhibition of recombinant human full length His-tagged TSSK1 expressed in Baculovirus at 1 uM relative to control
[25] = molecular target: High affinity nerve growth factor receptor (Homo sapiens) (UniProt P04629); experiment: Inhibition of recombinant human His-tagged TRKA (441 to 796 residues) expressed in Baculovirus at 1 uM relative to control
[26] = molecular target: Tyrosine-protein kinase Yes (Homo sapiens) (UniProt P07947); experiment: Inhibition of recombinant human full length GST-tagged YES expressed in Baculovirus at 1 uM relative to control
[27] = molecular target: Serine/threonine-protein kinase 25 (Homo sapiens) (UniProt O00506); experiment: Inhibition of recombinant human full length GST-tagged YSK1 expressed in Baculovirus at 1 uM relative to control
[28] = molecular target: Serine/threonine-protein kinase 24 (Homo sapiens) (UniProt Q9Y6E0); experiment: Inhibition of recombinant human full length GST-tagged MST3 expressed in Baculovirus at 1 uM relative to control
[29] = molecular target: Serine/threonine-protein kinase 26 (Homo sapiens) (UniProt Q9P289); experiment: Inhibition of recombinant human full length GST-tagged MST4 expressed in Baculovirus at 1 uM relative to control
[30] = molecular target: Adenosine receptor A1 (Homo sapiens) (UniProt P30542); experiment: Inhibition of recombinant human adenosine A1 receptor expressed in CHO cells at 10 uM relative to control; type: cell-based
[31] = molecular target: Adenosine receptor A2a (Homo sapiens) (UniProt P29274); experiment: Inhibition of recombinant human adenosine A2A receptor expressed in HEK293 cells at 10 uM relative to control; type: cell-based
[32] = molecular target: Sodium-dependent serotonin transporter (Homo sapiens) (UniProt P31645); experiment: Inhibition of recombinant human 5HT transporter expressed in CHO cells at 10 uM relative to control; type: cell-based
[33] = Fraction unbound in mouse plasma at 50 mg/kg, ip; type: ADME, organism-based
[34] = Cmax associated with acute adverse effect in mouse at 50 mg/kg, ip; type: ADME, organism-based; parameters: dose 50 mg/kg, route intraperitoneal; conditions: in vivo
In short: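 Mouse tolerability studies tested multiple doses, given orally or intraperitoneally. Plasma drug concentrations were measured, including at a 15 min time point. The minimum concentration associated with adverse clinical signs or death was taken as the adverse Cmax and was converted to an unbound value.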

[35] = system: Mus musculus; experiment: fCmax associated with acute adverse effect in mouse at 50 mg/kg, ip; type: ADME, organism-based; conditions: in vivo
In short: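 Mouse tolerability studies at multiple doses, oral or intraperitoneal. Minimum unbound plasma concentration associated with adverse effects (total Cmax converted to unbound) compared with IC50 for inhibition of MEK1 S298 phosphorylation in cells.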

[36] = Cmax in mouse at 50 mg/kg, ip; type: ADME, organism-based; parameters: dose 50 mg/kg, route intraperitoneal; conditions: in vivo
[37] = Ratio of fCmax associated with acute adverse effect in mouse at 50 mg/kg, ip to IC50 for PAK1/2-mediated phosphorylation of MEK1 at serine 298 in human EBC1 cells
In short: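 Mouse tolerability study run at multiple doses, here by i.p. injection. Plasma drug levels were measured, and total concentration was converted to unbound. The minimum unbound Cmax associated with adverse effects (C_max,adverse,u) was divided by the cellular IC50 for inhibition of PAK1/2-mediated MEK1 S298 phosphorylation.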

[38] = molecular target: Serine/threonine-protein kinase PAK 4 (Homo sapiens) (UniProt O96013); conditions: 1 uM
[39] = molecular target: Serine/threonine-protein kinase PAK 6 (Homo sapiens) (UniProt Q9NQU5); conditions: 1 uM

Chain of Serine/threonine-protein kinase PAK 4 (Homo sapiens) (O96013 whole entry, looked up): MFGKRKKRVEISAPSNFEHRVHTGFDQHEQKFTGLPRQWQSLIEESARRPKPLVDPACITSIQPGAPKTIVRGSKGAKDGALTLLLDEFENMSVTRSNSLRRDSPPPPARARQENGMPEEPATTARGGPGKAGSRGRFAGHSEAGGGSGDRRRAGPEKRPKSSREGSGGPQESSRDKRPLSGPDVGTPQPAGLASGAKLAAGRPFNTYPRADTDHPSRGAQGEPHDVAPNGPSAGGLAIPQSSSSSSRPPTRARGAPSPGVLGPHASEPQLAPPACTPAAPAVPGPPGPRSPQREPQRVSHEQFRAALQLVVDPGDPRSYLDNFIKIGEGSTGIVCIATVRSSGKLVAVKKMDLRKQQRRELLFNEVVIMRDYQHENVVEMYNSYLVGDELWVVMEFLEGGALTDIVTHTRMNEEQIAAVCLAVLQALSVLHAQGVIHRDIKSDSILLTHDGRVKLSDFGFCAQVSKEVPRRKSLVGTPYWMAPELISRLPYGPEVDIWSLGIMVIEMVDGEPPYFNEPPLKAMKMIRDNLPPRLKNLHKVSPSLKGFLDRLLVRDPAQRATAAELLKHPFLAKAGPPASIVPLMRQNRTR
Chain of 5'-AMP-activated protein kinase catalytic subunit alpha-1 (Homo sapiens) (Q13131 whole entry, looked up): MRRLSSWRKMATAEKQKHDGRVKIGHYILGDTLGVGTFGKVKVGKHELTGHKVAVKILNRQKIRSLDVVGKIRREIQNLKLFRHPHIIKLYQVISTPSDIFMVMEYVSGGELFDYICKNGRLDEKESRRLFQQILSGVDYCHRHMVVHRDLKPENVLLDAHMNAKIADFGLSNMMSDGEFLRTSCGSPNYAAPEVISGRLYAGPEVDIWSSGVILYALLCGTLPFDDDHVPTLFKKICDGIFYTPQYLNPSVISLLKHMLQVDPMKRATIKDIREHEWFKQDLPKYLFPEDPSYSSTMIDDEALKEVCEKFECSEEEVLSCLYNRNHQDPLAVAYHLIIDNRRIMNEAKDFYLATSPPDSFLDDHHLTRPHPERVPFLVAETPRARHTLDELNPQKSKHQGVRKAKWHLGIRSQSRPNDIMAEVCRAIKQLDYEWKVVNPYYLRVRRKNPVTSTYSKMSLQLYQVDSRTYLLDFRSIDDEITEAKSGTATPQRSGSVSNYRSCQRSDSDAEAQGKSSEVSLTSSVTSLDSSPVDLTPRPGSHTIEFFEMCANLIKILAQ
Chain of Serine/threonine-protein kinase 26 (Homo sapiens) (Q9P289 2-416 limits assumed): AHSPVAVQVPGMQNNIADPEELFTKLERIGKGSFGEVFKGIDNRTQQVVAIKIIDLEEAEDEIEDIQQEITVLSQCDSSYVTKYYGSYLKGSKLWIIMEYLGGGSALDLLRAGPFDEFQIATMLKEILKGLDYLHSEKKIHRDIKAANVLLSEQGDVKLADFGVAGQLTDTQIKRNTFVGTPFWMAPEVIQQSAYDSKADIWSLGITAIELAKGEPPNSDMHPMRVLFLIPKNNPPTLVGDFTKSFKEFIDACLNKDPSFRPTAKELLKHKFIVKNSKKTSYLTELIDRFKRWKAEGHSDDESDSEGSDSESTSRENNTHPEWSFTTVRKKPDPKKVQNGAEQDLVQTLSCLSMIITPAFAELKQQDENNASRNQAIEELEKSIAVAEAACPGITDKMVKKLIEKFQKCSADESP
Chain of Tyrosine-protein kinase ABL2 (Homo sapiens) (P42684 whole entry): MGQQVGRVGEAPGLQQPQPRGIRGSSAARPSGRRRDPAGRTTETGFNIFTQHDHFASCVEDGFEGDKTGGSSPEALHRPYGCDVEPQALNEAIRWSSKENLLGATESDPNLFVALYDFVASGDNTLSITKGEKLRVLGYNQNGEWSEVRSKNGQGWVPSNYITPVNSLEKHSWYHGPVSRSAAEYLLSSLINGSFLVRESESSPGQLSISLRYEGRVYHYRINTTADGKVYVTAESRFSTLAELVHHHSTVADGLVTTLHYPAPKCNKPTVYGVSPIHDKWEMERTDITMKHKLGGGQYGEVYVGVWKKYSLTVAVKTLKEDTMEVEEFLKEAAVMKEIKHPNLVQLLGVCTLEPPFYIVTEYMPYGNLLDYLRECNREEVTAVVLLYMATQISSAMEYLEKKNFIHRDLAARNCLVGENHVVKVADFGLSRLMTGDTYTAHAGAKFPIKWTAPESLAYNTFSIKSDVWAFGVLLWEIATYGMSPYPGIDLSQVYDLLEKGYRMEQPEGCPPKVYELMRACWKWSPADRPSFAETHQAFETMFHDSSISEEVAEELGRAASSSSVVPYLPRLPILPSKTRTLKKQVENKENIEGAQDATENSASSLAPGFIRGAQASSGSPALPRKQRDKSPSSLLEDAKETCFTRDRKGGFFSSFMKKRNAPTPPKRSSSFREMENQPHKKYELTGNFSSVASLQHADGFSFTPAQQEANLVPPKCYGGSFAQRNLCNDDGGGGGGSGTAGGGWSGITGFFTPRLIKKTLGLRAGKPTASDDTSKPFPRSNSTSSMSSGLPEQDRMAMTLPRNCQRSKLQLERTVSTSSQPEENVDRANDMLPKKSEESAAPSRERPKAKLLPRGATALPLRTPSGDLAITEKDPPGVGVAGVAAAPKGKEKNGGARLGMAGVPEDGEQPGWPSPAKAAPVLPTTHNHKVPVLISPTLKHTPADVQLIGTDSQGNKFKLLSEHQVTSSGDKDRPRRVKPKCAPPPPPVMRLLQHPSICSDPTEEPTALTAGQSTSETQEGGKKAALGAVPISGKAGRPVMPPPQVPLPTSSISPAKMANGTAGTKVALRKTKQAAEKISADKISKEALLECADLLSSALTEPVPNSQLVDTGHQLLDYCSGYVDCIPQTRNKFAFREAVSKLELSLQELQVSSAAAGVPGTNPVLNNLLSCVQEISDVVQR
Chain of Ribosomal protein S6 kinase alpha-6 (Homo sapiens) (Q9UK32 whole entry): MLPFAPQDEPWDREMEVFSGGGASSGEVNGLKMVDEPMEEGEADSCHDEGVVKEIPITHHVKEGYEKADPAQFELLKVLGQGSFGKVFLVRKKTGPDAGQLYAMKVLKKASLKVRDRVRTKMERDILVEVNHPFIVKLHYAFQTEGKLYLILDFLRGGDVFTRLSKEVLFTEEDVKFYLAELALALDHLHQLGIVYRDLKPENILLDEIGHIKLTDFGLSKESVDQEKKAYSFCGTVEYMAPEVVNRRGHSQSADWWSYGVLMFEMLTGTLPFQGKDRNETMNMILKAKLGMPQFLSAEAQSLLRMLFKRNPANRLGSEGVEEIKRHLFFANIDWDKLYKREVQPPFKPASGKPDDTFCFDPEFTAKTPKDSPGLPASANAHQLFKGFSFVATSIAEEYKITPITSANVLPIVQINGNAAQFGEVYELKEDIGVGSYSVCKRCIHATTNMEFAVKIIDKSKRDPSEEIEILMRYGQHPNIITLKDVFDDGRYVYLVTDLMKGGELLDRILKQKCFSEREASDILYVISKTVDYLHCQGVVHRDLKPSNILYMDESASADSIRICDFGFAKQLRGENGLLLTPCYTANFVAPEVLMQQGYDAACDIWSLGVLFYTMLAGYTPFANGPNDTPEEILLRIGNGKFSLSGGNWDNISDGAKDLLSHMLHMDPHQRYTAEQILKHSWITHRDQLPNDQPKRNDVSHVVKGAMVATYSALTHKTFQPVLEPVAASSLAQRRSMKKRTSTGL
Chain of Serine/threonine-protein kinase Chk1 (Homo sapiens) (O14757 whole entry): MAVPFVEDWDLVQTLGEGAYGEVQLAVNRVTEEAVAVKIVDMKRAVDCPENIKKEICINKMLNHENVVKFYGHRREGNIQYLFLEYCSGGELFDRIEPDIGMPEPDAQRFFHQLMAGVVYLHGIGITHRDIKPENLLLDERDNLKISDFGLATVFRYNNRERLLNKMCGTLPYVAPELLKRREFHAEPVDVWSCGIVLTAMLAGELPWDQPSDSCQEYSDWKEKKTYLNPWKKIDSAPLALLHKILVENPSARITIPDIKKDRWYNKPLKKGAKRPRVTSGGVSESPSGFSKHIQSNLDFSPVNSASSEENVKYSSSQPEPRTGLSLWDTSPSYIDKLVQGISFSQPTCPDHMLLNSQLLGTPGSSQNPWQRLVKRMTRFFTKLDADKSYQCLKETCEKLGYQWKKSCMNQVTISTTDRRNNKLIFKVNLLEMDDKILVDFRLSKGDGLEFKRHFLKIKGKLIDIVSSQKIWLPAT
Chain of Serine/threonine-protein kinase 4 (Homo sapiens) (Q13043 whole entry, canonical isoform): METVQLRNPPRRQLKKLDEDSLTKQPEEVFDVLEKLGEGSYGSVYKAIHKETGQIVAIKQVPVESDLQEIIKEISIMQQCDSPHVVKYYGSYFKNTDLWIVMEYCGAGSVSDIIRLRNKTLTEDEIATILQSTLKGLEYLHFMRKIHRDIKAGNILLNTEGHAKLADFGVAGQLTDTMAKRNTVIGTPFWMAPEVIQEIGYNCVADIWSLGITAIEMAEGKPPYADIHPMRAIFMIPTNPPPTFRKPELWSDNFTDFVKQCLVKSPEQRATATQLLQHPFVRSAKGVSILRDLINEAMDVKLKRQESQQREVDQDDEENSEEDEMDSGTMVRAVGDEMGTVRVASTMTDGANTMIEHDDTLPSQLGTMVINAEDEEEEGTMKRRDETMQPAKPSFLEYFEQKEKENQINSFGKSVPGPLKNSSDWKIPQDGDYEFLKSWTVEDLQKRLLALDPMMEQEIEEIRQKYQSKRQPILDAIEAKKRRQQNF
Chain of Proto-oncogene tyrosine-protein kinase Src (Homo sapiens) (P12931 2-536 limits assumed): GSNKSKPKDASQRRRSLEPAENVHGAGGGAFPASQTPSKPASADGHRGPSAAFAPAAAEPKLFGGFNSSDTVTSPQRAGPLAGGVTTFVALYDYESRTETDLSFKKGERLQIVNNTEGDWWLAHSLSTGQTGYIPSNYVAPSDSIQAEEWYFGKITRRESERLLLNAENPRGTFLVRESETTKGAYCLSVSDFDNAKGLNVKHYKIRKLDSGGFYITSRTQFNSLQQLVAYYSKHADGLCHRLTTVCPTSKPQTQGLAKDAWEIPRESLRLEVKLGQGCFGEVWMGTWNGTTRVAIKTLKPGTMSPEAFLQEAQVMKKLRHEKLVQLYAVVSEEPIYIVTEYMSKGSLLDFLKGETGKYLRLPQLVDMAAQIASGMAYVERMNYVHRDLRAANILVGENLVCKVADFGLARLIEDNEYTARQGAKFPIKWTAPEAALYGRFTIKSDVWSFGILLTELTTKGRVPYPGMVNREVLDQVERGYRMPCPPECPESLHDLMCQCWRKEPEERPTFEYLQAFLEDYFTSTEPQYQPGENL

- inhibition [1]: > 75%
- inhibition [2]: > 75%
- inhibition [3]: > 75%
- inhibition [4]: > 75%
- inhibition [5]: > 75%
- inhibition [6]: > 75%
- inhibition [7]: > 75%
- inhibition [8]: > 75%
- inhibition [9]: > 75%
- inhibition [10]: > 75%
- inhibition [11]: > 75%
- inhibition [12]: > 75%
- inhibition [13]: > 75%
- inhibition [14]: > 75%
- inhibition [15]: > 75%
- inhibition [16]: > 75%
- inhibition [17]: > 75%
- inhibition [18]: > 75%
- inhibition [19]: > 75%
- inhibition [20]: > 75%
- inhibition [21]: > 75%
- inhibition [22]: > 75%
- inhibition [23]: > 75%
- inhibition [24]: > 75%
- inhibition [25]: > 75%
- inhibition [26]: > 75%
- inhibition [27]: > 75%
- inhibition [28]: > 75%
- inhibition [29]: > 75%
- inhibition [30]: > 75%
- inhibition [31]: > 75%
- inhibition [32]: > 75%
- fraction unbound [33]: 0.163
- Cmax [36]: 10 µM
- inhibition [38]: > 75%
- inhibition [39]: > 75%
SMILES: Cc1nc(Nc2n[nH]c3c2CN(C(=O)N[C@H](CN(C)C)c2ccccc2)C3(C)C)c2sccc2n1 [PF-03758309]
- Cmax [34]: 10 µM
- fCmax [35]: 1.6 µM
- Ratio [37]: 1
